Measurements as given in PubChem BioAssay.
Results filed as inconclusive are left out.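 How the source made its calls, unless noted: active means viability increase at or above a cutoff of the median across tested compounds plus 3 SD (cut at about 8.5% in these data, passing the limit was not always enough); inconclusive means some gains above the cutoff, reason not given; inactive means the rest.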

Experiments:
[1] = S. cerevisiae growth inhibition in permissive medium (OD615), pilot counter-assay for S. cerevisiae lifespan shortening project, permissive growth control (AID 705;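 active means growth inhibition above 25% in both replicates, a cutoff set 3 SD above the mean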); conditions: OD615, 24 h, at 10 µM, hits give high values
In short: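 System: Engineered DeaD yeast | Buffer or medium: SC raffinose/galactose permissive medium | Doses: 10 µM single dose, 0.25% DMSO | Times: 24 h exposure, 30 °C | Measured by: OD615 turbidity read | Read-out: Yeast growth inhibition indicated by reduced 24 h OD615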

[2] = S. cerevisiae growth inhibition in restrictive medium, OD615, pilot screen, restrictive growth control, yeast lifespan reduction project (AID 706;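 active means growth inhibition above a set limit, 3 SD over mean compound inhibition, in both replicates, cut at about 43% in these data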;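 further: modified DeaD lifespan yeast strain shifted to restrictive glucose medium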); conditions: OD615, 48 h, at 10 µM, hits give high values
In short: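 Assay system: engineered S. cerevisiae DeaD strain; Buffer or medium: CSMM-D glucose medium; Dosing: 10 µM compound, 0.25% DMSO; Times: cell pre-growth 4 h, compound exposure 48 h, 30 °C; Detection: absorbance (optical density) measured at 615 nm.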

[3] = doxorubicin toxicity protection in MRP-1 cells – H69AR cells, CellTiter-Glo, duplicate, MRP-1 activator project, pilot screen (AID 807); conditions: H69AR viability with doxorubicin, CellTiter-Glo luminescence; at 10 µM; hits give high values;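 further: compound pretreatment 18-22 h then 72 h combined with doxorubicin; 0% = doxorubicin alone and 100% = vehicle without doxorubicin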
[4] = viability of HCT116 without oncogenic beta-catenin – human colon tumor cells, pilot screen (AID 823;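 active means cell viability at or below a set limit in both duplicate runs, the limit being the all-compound median minus 4 SD, cut at about 23% in these data, passing the limit was not always enough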;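 further: 0% = wells killed by 20 µM Hyamine and 100% = untreated DMSO cell wells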); conditions: HCT116 beta-catenin knockout viability, CellTiter-Glo, 60 h; at 10 µM; hits give low values
[5] = viability of PTEN-null HCT116 cells – cell-based, HCT116 clonal line, CellTiter-Glo, pilot screen (AID 824;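 active means viability at or below 27.92% in each of two runs, the all-compound median minus 4 SD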;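 further: 0% = 20 µM Hyamine control and 100% = vehicle cell control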); conditions: HCT116 PTEN-deleted viability, 60 h, at 10 µM, hits give low values
[6] = RAM pathway blockade in budding yeast – dse1pr::URA3 reporter, 5-FOA selection, pilot screen (AID 869;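 active means inhibition over a set limit, the all-compound mean plus 3 SD, in both replicate runs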;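 further: 0% = DMSO wells with no growth and 100% = 10 µM 1-NA-PP1 with full growth; RAM network block rescues cells from 5-FOA so hits raise OD615 growth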); conditions: S. cerevisiae dse1pr::URA3 5-FOA growth, OD615, 2 d; at 10 µM; hits give high values; strain carries analog-sensitive mutant Cbk1 kinase
[7] = RAM signaling pathway blockade in yeast – S. cerevisiae, Pdr1DBD-CYC8 efflux-inhibited sensitized strain, primary screen (AID 1298;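 active means RAM network inhibition above 8.4% in each of two replicates, 3 SD over the compound average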;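 further: 0% = DMSO untreated cells without growth and 100% = 10 µM 1-NA-PP1 full growth; higher means more yeast growth rescued from 5-FOA killing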); conditions: S. cerevisiae cbk1-as DSE1-URA3 strain, 5-FOA growth OD615, 2 d; at 50 µM; hits give high values

CCn1c(O)c(C2=NCCCC2)c2ccccc21
inactive: growth inhibition [1] 0.575% | growth inhibition [2] 11.6% | viability increase [3] -0.12% | viability [4] 95% | viability [5] 102% | inhibition [6] -0.49% | RAM network inhibition [7] 1.14%

O=C1c2ccccc2-c2nc3ncnn3c(-c3ccccc3Cl)c21
inactive: growth inhibition [1] -6.53% | growth inhibition [2] -0.65% | viability increase [3] -3.38% | viability [4] 83.3% | viability [5] 76.9% | inhibition [6] 0.39% | RAM network inhibition [7] 0.58%

CCC(=O)Nc1c2c(nn1-c1ccc(F)cc1)CS(=O)C2 (stereo unspecified)
inactive: growth inhibition [1] -7.18% | growth inhibition [2] 1.07% | viability increase [3] 0.7% | viability [4] 99.2% | viability [5] 99.5% | inhibition [6] 0.265% | RAM network inhibition [7] 2.18%

COc1ccc(OC)c(NC(=O)Nc2nnc(N3CCC(C)CC3)s2)c1
inactive: growth inhibition [1] -10.7% | growth inhibition [2] -9.16% | viability increase [3] 0.87% | viability [4] 93.1% | viability [5] 92.7% | inhibition [6] 1.01% | RAM network inhibition [7] 2.27%

CCOC(=O)Cc1csc(NC(=O)Nc2ccccc2)n1
inactive: growth inhibition [1] -11.8% | growth inhibition [2] -12.1% | viability increase [3] -0.81% | viability [4] 53.2% | viability [5] 53.2% | inhibition [6] 0.665% | RAM network inhibition [7] 4.19%

COc1ccc(S(=O)(=O)n2nc(-c3cc(OC)c(OC)c(OC)c3)cc2N)cc1OC
inactive: growth inhibition [1] -12% | growth inhibition [2] 12.7% | viability increase [3] -3.64% | viability [4] 56.3% | viability [5] 74.8% | inhibition [6] 0.16% | RAM network inhibition [7] 5.52%

COc1ccc(C(c2sc3nc(C)nn3c2O)N2CCC(C(N)=O)CC2)cc1OC (stereo unspecified)
inactive: growth inhibition [1] -11.7% | growth inhibition [2] -16.2% | viability increase [3] -0.96% | viability [4] 99.7% | viability [5] 96.2% | inhibition [6] 1.54% | RAM network inhibition [7] 3.49%

Cc1sc2ncnc(Sc3nnc4sc5ccccc5n34)c2c1C
inactive: growth inhibition [1] 6.21% | growth inhibition [2] -2.07% | viability increase [3] -3.97% | viability [4] 55.4% | viability [5] 65.2% | inhibition [6] 2.33% | RAM network inhibition [7] 5.95%

CCCN(CCC)S(=O)(=O)c1ccc(C(=O)N2CCC(=O)c3ccccc32)cc1
inactive: growth inhibition [1] -0.75% | growth inhibition [2] 1.45% | viability increase [3] -5.63% | viability [4] 81.2% | viability [5] 89.7% | inhibition [6] 2.23% | RAM network inhibition [7] 0.93%

CC(=O)N(Cc1ccco1)C1(C(=O)NC2CCCCC2)CCCCC1
inactive: growth inhibition [1] -10.7% | growth inhibition [2] -22.6% | viability increase [3] -2.47% | viability [4] 94.9% | viability [5] 94.5% | inhibition [6] 3.02% | RAM network inhibition [7] 1.51%

Cn1c(=O)oc2cc(S(=O)(=O)Nc3cccc(F)c3)ccc21
inactive: growth inhibition [1] -14.2% | growth inhibition [2] -2.1% | viability increase [3] -0.69% | viability [4] 94.3% | viability [5] 89.5% | inhibition [6] 2.04% | RAM network inhibition [7] 5.85%

CCCS(=O)(=O)NCc1cn2c(C)csc2n1
inactive: growth inhibition [1] -0.385% | growth inhibition [2] 17.2% | viability increase [3] -2.28% | viability [4] 102% | viability [5] 92.6% | inhibition [6] 2.58% | RAM network inhibition [7] 5.52%

O=C(Nc1ccc(N2CCCCC2)cc1)c1cncc(Br)c1
inactive: growth inhibition [1] 5.98% | growth inhibition [2] 15.3% | viability increase [3] -4.57% | viability [4] 100% | viability [5] 96.8% | inhibition [6] 1.98% | RAM network inhibition [7] 5.26%

CCOC(=O)C1Cn2c(nc3c(c2=O)C(C)(C)Cc2ccccc2-3)S1 (stereo unspecified)
inactive: growth inhibition [1] -1.77% | growth inhibition [2] 2.82% | viability increase [3] 0.36% | viability [4] 90.2% | viability [5] 88.5% | inhibition [6] 3.48% | RAM network inhibition [7] 8.31%

COc1ccccc1NC(=O)CSc1nnc(-c2ccccn2)n1Cc1ccco1
inactive: growth inhibition [1] -3.73% | growth inhibition [2] 13.1% | viability increase [3] -3.83% | viability [4] 101% | viability [5] 96.8% | inhibition [6] 1.23% | RAM network inhibition [7] 2.52%

O=C(NCc1ccccc1)c1cc(S(=O)(=O)N2CCOCC2)ccc1F
inactive: growth inhibition [1] -3.95% | growth inhibition [2] -30.7% | viability increase [3] 0.27% | viability [4] 94.7% | viability [5] 93% | inhibition [6] 3.29% | RAM network inhibition [7] 3.42%

c1ccc(COc2ccc(Nc3ncnc4nc[nH]c34)cc2)cc1
inactive: growth inhibition [1] -2.53% | growth inhibition [2] 7.49% | viability increase [3] -0.86% | viability [4] 85.7% | viability [5] 83% | inhibition [6] 0.435% | RAM network inhibition [7] 4.8%

CC1CCN(C(=O)CNC(=O)Cn2ccc3ccccc3c2=O)CC1
inactive: growth inhibition [1] -9.29% | growth inhibition [2] -0.685% | viability increase [3] -1.73% | viability [4] 98.2% | viability [5] 94.1% | inhibition [6] 0.755% | RAM network inhibition [7] 1.67%
